High-throughput results: PubChem BioAssay, Broad Institute
The list is not random: actives were taken first. Their share in the collection is about 2.9%.
Ecoli rRNA inh – reduced GFP signal of wild-type E. coli, primary screen, bacterial rRNA inhibitor project, GFP/RFP fluorescence, OD600, single point; 350,000 compounds, 1.6% hits; GFP signal change (wild-type ribosome), % (test concentration not listed); AID 720706, 2013; E. coli WT GFP vs humanized-ribosome RFP mutants, 24 h; active compounds read low; DMSO median 0, no signal -100;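 active = significant combined selectivity score with lowered wild-type GFP, culture density cut under 30%, mutant RFP and density less affected; inactive = any of these conditions unmet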
FGF22 binding – binders of human FGF22 protein, primary screen, FGF22 synaptogenesis inhibitor project, biophysical, thermal shift, single point; 340,000 compounds, 1.5% hits; activity (Tm shift, normalised), % at 9.99 µM; Fibroblast growth factor 22 (Homo sapiens), Q9HCT0; recombinant FGF22 thermal shift, SYPRO orange fluorescence; percent of sucrose octasulfate shift, DMSO zero; AID 651658, 2012;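 active = mean Tm shift, scaled 0 neutral to 100 positive control, at about 1.3% or above, every replicate too, limit read from the data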
Target sequence (Q9HCT0 whole entry, looked up): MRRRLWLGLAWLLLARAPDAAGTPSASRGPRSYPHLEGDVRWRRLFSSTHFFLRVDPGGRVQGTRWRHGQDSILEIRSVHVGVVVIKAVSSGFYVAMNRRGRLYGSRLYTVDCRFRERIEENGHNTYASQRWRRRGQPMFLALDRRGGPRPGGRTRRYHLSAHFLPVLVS
Vif inh – HIV Vif self-association inhibitors, primary screen, imaging, HEK293T, single point | HEK293T cells, Vif self-association by quenched fluorescence, 24 h | inhibition, % at 7.49 µM | 340,000 compounds, 0.35% hits | AID 602346, 2012; in the data active = inhibition above about 50%, passing the limit was not always enough
PglD inh – C. jejuni PglD acetyltransferase inhibitors, primary screen, biochemical, DTNB colorimetric, single point. purified PglD enzyme, DTNB colorimetric CoA detection. inhibition, % at 12.5 µM. 360,000 compounds, 0.098% hits; in the data active = inhibition above about 16%, passing the limit was not always enough
PGC1a acetyl inh – inhibitors of PGC1a acetylation signal, primary screen, cell-based, U2OS, AlphaScreen, inhibitor mode. 350,000 compounds, 0.17% hits. AlphaScreen anti-acetyl-lysine; with virally co-expressed GCN5 acetyltransferase. inhibition, % at 15.6 µM;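 active = every replicate shows inhibition of at least 40%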;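 also: 0% = neutral control wells and 100% = positive control wells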
Cneo AK release – Cryptococcus neoformans cell lysis inducers, primary screen, AK release luminescence, single concentration; AID 651654, 2012; lysis activity, % at 15 µM; C. neoformans lysis, adenylate kinase release luminescence, 4 h; normalised: neutral wells 0, clomiphene wells 100; 360,000 compounds, 0.2% hits;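 active = mean lysis activity across replicates of at least 80%, whatever share of replicates individually reach that level; inactive = mean lysis activity below 80%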
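Test system: log-phase Cryptococcus neoformans yeast cells. Input: 5 × 10^6 yeast cells/mL. Medium: fresh YPD growth medium. Doses: single dose. Incubation: static 4 h at 37 °C with compound, 1 h detection. Measured by: luminescent adenylate kinase detection reagent. Read-out: signal increase indicating cell lysis. Benchmarks: Clomiphene.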
An asterisk follows results filed as active; / = no result shown.

SMILES	Ecoli rRNA inh	FGF22 binding	Vif inh	PglD inh	PGC1a acetyl inh	Cneo AK release
CCN(CC)CC(=O)Nc1cccc(S(=O)(=O)N2CCCC2)c1	2	0	2	-6	-5	-2
Cc1ccc2c(c1)C(c1ccc(F)cc1)N(C(=O)c1ccccc1Br)CC(=O)N2 (configuration not stated)	-26*	0	-4	-2	1	0
COc1ccc(NC(=O)c2ccccc2)cc1	14	0	3	2	-2	0
COc1ccc(S(=O)(=O)N(C)C[C@@H]2Oc3c(NS(=O)(=O)c4ccc(C)cc4)cccc3C(=O)N([C@H](C)CO)C[C@H]2C)cc1	-2	0	/	/	-3	4
CC(=O)c1c(O)c(C)c(-c2ccccc2)n(-c2ccccc2)c1=O	/	/	-14	2	-1	-2
COC(=O)C[C@@H]1C[C@@H]2c3cc(NS(=O)(=O)c4cccc(OC)c4)ccc3O[C@@H]2[C@@H](CO)O1	-4	0	/	1	-6	6
COc1ccc(Cl)cc1NC(=O)CNc1ccccc1CN(C)C1CCCCC1	-34*	0	-1	/	-19	/
C[C@@H]1CN([C@H](C)CO)S(=O)(=O)c2ccc(C#C[C@@H](C)O)cc2O[C@@H]1CN(C)Cc1ccncc1	-1	0	/	2	7	83*
Fc1cccc(COc2ccccc2C(=S)N2CCCC2)c1	-30*	0	7	0	5	1
C[C@@H]1CCCCO[C@@H](CN(C)Cc2ccc3c(c2)OCO3)[C@@H](C)CN([C@H](C)CO)C(=O)c2cc(NS(=O)(=O)c3ccc(F)cc3)ccc2O1	10	/	/	-4	9	113*
CCN1[C@H](C(=O)NCCc2cn(C)cn2)[C@@H](CO)[C@@H]2Cn3c(ccc(-c4cccnc4)c3=O)[C@@H]21	3	0	/	1	-7	-3
C[C@@H]1CCCCO[C@H](CN(C)C(=O)c2ccncc2)[C@@H](C)CN([C@@H](C)CO)C(=O)c2cc(NC(=O)Cc3ccccc3)ccc2O1	-3	0	/	-2	1	0
Cc1cc(C)cc(NC(=S)N2CCN(C(=O)c3ccco3)CC2)c1	8	0	-9	2	/	-1
CCCC#Cc1ccc([C@H]2[C@@H](CO)N3C(=O)CN(C(=O)Nc4cc(F)ccc4F)C[C@@H]23)cc1	-1	/	/	/	/	/
O=C(O)COc1ccc(NC(=O)c2cccs2)cc1	14	0	2	/	6	/
C[C@@H]1CN([C@H](C)CO)C(=O)c2cc(Br)cnc2O[C@@H]1CN(C)Cc1ccccc1	7	0	/	2	-2	4
COc1cc(/C=N/NC(=O)c2cc(-c3ccc4c(c3)OCO4)n[nH]2)ccc1O	-26*	0	0	/	/	/
CCCOC(=O)c1cccc(NC(=O)COc2ccc([N+](=O)[O-])cc2)c1	-21*	0	3	/	/	/
Cc1noc(C)c1S(=O)(=O)Nc1ccc2c(c1)C(=O)N([C@@H](C)CO)C[C@H](C)[C@H](CN(C)Cc1ccc(C(=O)O)cc1)OCCCC[C@H](C)O2	-1	1.3*	/	8	-14	-1
Cc1ccc(S(=O)(=O)/N=C(/Nc2ccc(F)cc2F)c2ccccc2)cc1	-5	0	2	0	-1	2
O=C(C[n+]1cc(-c2ccc(Cl)c(Cl)c2)n2c1CCC2)OCc1ccccc1	-14*	0	-8	2	2	1
CCn1c(Cl)c(C=O)s/c1=N\S(=O)(=O)c1ccccc1	5	0	13	0	78*	-9
